Data as given in ChEMBL document CHEMBL1140106, “Blocking estrogen signaling after the hormone: pyrimidine-core inhibitors of estrogen receptor-coactivator binding” (J Med Chem, 2008).

Experiments:
Estrogen receptor [1] = target: T1, Estrogen receptor (Homo sapiens, UniProt P03372); experiment: Binding affinity to ERalpha assessed as inhibition of fluorescein-labeled nuclear receptor domain of steroid receptor coactivator 3 by TR-FRET assay
T1 sequence (P03372 whole entry): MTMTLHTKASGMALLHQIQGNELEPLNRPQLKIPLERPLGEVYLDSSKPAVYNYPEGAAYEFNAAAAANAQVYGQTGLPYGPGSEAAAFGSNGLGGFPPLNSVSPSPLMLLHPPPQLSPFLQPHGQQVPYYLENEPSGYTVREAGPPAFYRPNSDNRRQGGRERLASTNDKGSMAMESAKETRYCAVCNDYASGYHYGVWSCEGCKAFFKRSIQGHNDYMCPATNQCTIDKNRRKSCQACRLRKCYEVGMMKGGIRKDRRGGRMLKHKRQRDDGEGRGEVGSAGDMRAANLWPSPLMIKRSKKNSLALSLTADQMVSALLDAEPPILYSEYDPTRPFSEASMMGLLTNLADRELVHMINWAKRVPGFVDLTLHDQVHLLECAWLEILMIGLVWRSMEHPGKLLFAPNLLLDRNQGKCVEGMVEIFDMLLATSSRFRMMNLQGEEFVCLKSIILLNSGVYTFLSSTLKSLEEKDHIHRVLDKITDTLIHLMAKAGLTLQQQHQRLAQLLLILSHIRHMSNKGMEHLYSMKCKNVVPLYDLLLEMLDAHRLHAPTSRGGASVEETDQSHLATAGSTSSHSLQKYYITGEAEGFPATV
Procedure, shortened: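 Fluorescein-SRC-3-NRD (50 nM) was then added for 1 h at room temperature in the dark. Buffer: 20 mM Tris pH 7.5, 0.01% NP40, 50 mM NaCl. SRC-1 Box II peptide served as positive control.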

Estrogen receptor beta = Estrogen receptor beta (Homo sapiens, UniProt Q92731); experiment: Binding affinity to ERbeta assessed as inhibition of fluorescein-labeled nuclear receptor domain of steroid receptor coactivator 3 by TR-FRET assay
Estrogen receptor [2] = target: T1, Estrogen receptor; experiment: Antagonist activity at ERalpha in human HEC1 cells assessed as inhibition of estrogen-induced transcriptional activity after 24 hrs by reporter gene assay; assay type: functional, cell-based, HEC-1
Procedure, shortened: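 HEC-1 cells, which lack endogenous ER, were lipofectin-transfected with full-length ERα vector, 2ERE-luciferase reporter and pCMV β-gal as internal control. After 6 h the medium was changed to 5% charcoal-dextran-treated calf serum with ligands.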

Chain of Estrogen receptor beta (Q92731 whole entry, the tested form may be a part): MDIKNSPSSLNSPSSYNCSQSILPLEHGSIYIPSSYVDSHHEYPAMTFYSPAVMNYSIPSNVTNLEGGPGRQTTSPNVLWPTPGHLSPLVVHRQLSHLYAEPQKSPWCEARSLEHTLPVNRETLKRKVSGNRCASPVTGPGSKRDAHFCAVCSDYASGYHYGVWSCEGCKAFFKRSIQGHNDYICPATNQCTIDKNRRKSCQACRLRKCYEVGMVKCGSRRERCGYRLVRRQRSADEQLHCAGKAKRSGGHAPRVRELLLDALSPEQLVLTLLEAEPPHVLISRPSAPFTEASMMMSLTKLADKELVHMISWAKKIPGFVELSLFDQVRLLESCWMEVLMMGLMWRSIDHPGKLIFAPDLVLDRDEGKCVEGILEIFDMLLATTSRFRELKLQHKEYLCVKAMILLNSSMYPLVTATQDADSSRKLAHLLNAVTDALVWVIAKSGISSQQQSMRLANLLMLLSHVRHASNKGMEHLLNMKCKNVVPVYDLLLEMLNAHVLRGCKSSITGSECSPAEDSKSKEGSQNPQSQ

Row | SMILES | Ki (Estrogen receptor [1]) | Ki (Estrogen receptor beta) | IC50 (Estrogen receptor [2])
1 | CC(C)CNc1cc(/C=C/c2ccccc2)nc(N(C)CC(C)C)n1 | > 1000 µM | > 1000 µM | 
2 | CC(C)CNc1cc(SCC(C)C)nc(NCC(C)C)n1 | > 1000 µM | > 1000 µM | 
3 | CC(C)(C)OC(=O)N(Cc1ccccc1)c1cc(CCc2cccc3ccccc23)nc(NCc2cccc3ccccc23)n1 | > 1000 µM | > 1000 µM | 
4 | CC(C)CCc1cc(N(C)CC(C)C)nc(NCC(C)C)n1 | > 1000 µM | > 1000 µM | 
5 | CC(C)(C)OC(=O)N(Cc1cccc2ccccc12)c1cc(CCc2cccc3ccccc23)nc(NCc2ccccc2)n1 | > 1000 µM | > 1000 µM | 
6 | CC(C)CCc1cc(N(C)CC(C)C)nc(N(C)CC(C)C)n1 | > 1000 µM | > 1000 µM | 
7 | CC(C)CCc1cc(NCC(C)C)nc(N(C)CC(C)C)n1 | 7.2 µM | > 1000 µM | 9.7 µM
8 | CC(C)CN(C(=O)OC(C)(C)C)c1cc(CCc2cccc3ccccc23)nc(NCc2cccc3ccccc23)n1 | > 1000 µM | > 1000 µM | 
9 | CC(C)CNc1cc(NCC(C)C)ncn1 | > 1000 µM |  | 
10 | CCc1cc(NCC(C)C)nc(NCC(C)C)n1 |  | > 1000 µM | 
11 | CC(C)CCc1cc(NCC(C)C)nc(SCC(C)C)n1 | > 1000 µM | > 1000 µM | 
12 | CC(C)CCc1cc(N(CC(C)C)C(=O)OC(C)(C)C)nc(NCc2cccc3ccccc23)n1 | > 1000 µM | > 1000 µM | 
13 | CC(C)CCc1cc(CCC(C)C)nc(NCC(C)C)n1 | > 1000 µM | > 1000 µM | 
14 | CC(C)CNc1cc(NCC(C)C)nc(CCc2cccc3ccccc23)n1 | > 1000 µM | > 1000 µM | 
15 | CC(C)CCc1nc(NCc2ccccc2)cc(NCC(C)C)n1 | > 1000 µM | > 1000 µM | 
16 | CC(C)CCc1cc(SCc2ccccc2)nc(SCc2ccccc2)n1 | > 1000 µM | > 1000 µM | 
17 | CC(C)CCc1cc(N(CC(C)C)C(=O)OC(C)(C)C)nc(NCc2ccccc2)n1 | > 1000 µM | > 1000 µM | 
18 | CC(C)CCc1cc(N(Cc2cccc3ccccc23)C(=O)OC(C)(C)C)nc(NCc2ccccc2)n1 | > 1000 µM | > 1000 µM | 
19 | C(=C\c1cc(/C=C/c2ccccc2)nc(NCc2cccc3ccccc23)n1)/c1ccccc1 | > 1000 µM | > 1000 µM | 
20 | CC(C)CN(C)c1cc(/C=C/c2ccccc2)nc(N(C)CC(C)C)n1 | > 1000 µM | > 1000 µM | 
21 | c1ccc(CNc2cc(CCc3cccc4ccccc34)nc(NCc3ccccc3)n2)cc1 | > 1000 µM | > 1000 µM | 
22 | CC(C)CCc1cc(S(=O)(=O)Cc2ccccc2)nc(S(=O)(=O)Cc2ccccc2)n1 | > 1000 µM | > 1000 µM | 
23 | CC(C)CN(C(=O)OC(C)(C)C)c1cc(CCc2cccc3ccccc23)nc(NCc2ccccc2)n1 | > 1000 µM | > 1000 µM | 
24 | CC(C)CNc1cc(CCc2ccccc2)nc(N(C)CC(C)C)n1 | > 1000 µM | > 1000 µM | 
25 | CC(C)CNc1cc(CCc2cccc3ccccc23)nc(N(C)CC(C)C)n1 | > 1000 µM | > 1000 µM | 

Row | SMILES | Ki (Estrogen receptor [1]) | Ki (Estrogen receptor beta) | IC50 (Estrogen receptor [2])
26 | CC(C)CNc1nc(CCc2ccccc2)cc(N(C)CC(C)C)n1 |  | > 1000 µM | 
27 | C(=C\c1cc(NCc2ccccc2)nc(NCc2cccc3ccccc23)n1)/c1ccccc1 | > 1000 µM | > 1000 µM | 
28 | C(=C\c1cc(NCc2cccc3ccccc23)nc(NCc2cccc3ccccc23)n1)/c1ccccc1 | > 1000 µM | > 1000 µM | 
29 | CC(C)CNc1nc(CCc2ccccc2)cc(N(Cc2ccccc2)C(=O)OC(C)(C)C)n1 | > 1000 µM | > 1000 µM | 
30 | CC(C)CNc1nc(/C=C/c2ccccc2)cc(NCc2ccccc2)n1 | 16 µM | > 1000 µM | 9.8 µM
31 | CC(C)CCc1cc(OCC(C)C)nc(OCC(C)C)n1 | > 1000 µM | > 1000 µM | 
32 | O=S(=O)(Cc1ccccc1)c1cc(CCc2ccccc2)nc(S(=O)(=O)Cc2ccccc2)n1 | > 1000 µM | > 1000 µM | 
33 | CC(C)CNc1nc(/C=C/c2ccccc2)cc(N(Cc2ccccc2)C(=O)OC(C)(C)C)n1 | > 1000 µM | 132 µM | 
34 | CC(C)CSc1cc(CCc2ccccc2)nc(SCC(C)C)n1 | > 1000 µM | > 1000 µM | 
35 | CC(C)CNc1nc(CCc2cccc3ccccc23)cc(NCc2ccccc2)n1 | > 1000 µM | > 1000 µM | 
36 | c1ccc(CNc2cc(CCc3cccc4ccccc34)nc(NCc3cccc4ccccc34)n2)cc1 | > 1000 µM | > 1000 µM | 
37 | CC(C)CNc1cc(CCc2cccc3ccccc23)nc(NCc2ccccc2)n1 | > 1000 µM | > 1000 µM | 
38 | CC(C)CNc1cc(S(=O)(=O)CC(C)C)nc(NCC(C)C)n1 | > 1000 µM | > 1000 µM | 
39 | c1ccc(CCc2cc(SCc3ccccc3)nc(SCc3ccccc3)n2)cc1 | > 1000 µM | > 1000 µM | 
40 | CC(C)CS(=O)(=O)c1cc(CCc2ccccc2)nc(S(=O)(=O)CC(C)C)n1 | > 1000 µM | > 1000 µM | 
41 | CC(C)CNc1nc(CCc2cccc3ccccc23)cc(NCc2cccc3ccccc23)n1 | > 1000 µM | > 1000 µM | 
42 | CC(C)CCc1nc(NCC(C)C)cc(NCC(C)C)n1 | > 1000 µM | > 1000 µM | 
43 | CC(C)CNc1cc(OCC(C)C)nc(NCC(C)C)n1 | > 1000 µM | > 1000 µM | 
44 | CC(C)CN(C)c1cc(CCc2cccc3ccccc23)nc(N(C)CC(C)C)n1 | > 1000 µM | > 1000 µM | 
45 | CC(C)CCc1cc(NCc2ccccc2)nc(NCc2ccccc2)n1 | 4.1 µM | > 1000 µM | 8.3 µM
46 | CC(C)CCc1cc(SCC(C)C)nc(SCC(C)C)n1 | > 1000 µM | > 1000 µM | 
47 | c1ccc(CCc2cc(NCc3cccc4ccccc34)nc(NCc3cccc4ccccc34)n2)cc1 | > 1000 µM | > 1000 µM | > 1000 µM
48 | CC(C)CCc1cc(NCC(C)C)nc(NCc2cccc3ccccc23)n1 |  | > 1000 µM | 
49 | CC(C)CCc1cc(NCc2ccccc2)nc(NCC(C)C)n1 | 5.8 µM | > 1000 µM | 5.8 µM
50 | CC(C)CCc1cc(NCc2cccc3ccccc23)nc(NCC(C)C)n1 |  | > 1000 µM | 

Row | SMILES | Ki (Estrogen receptor [1]) | Ki (Estrogen receptor beta) | IC50 (Estrogen receptor [2])
51 | CC(C)CCc1cc(CCC(C)C)nc(NCc2cccc3ccccc23)n1 | > 1000 µM | > 1000 µM | 
52 | CC(C)CNc1cc(CCc2ccccc2)nc(NCc2ccccc2)n1 |  | > 1000 µM | 
53 | CC(C)CNc1nc(/C=C/c2ccccc2)cc(N(C)CC(C)C)n1 | > 1000 µM | > 1000 µM | > 1000 µM
54 | CC(C)CNc1nc(CCc2cccc3ccccc23)cc(N(C)CC(C)C)n1 |  | > 1000 µM | 
55 | CC(C)CNc1nc(CCc2ccccc2)cc(NCc2ccccc2)n1 | 1.7 µM | > 1000 µM | 1.9 µM
56 | CC(C)CNc1nc(CCc2ccccc2)cc(NCc2cccc3ccccc23)n1 | > 1000 µM | > 1000 µM | 
57 | CC(C)CNc1nc(CCc2cccc3ccccc23)cc(N(Cc2cccc3ccccc23)C(=O)OC(C)(C)C)n1 | > 1000 µM | > 1000 µM | 
58 | CC(C)CSc1cc(SCC(C)C)nc(SCC(C)C)n1 |  | > 1000 µM | > 1000 µM
59 | CC(C)(C)OC(=O)N(Cc1cccc2ccccc12)c1cc(/C=C/c2ccccc2)nc(NCc2cccc3ccccc23)n1 | > 1000 µM | > 1000 µM | 
60 | CC(C)CCc1cc(NCC(C)C)nc(S(=O)(=O)CC(C)C)n1 | > 1000 µM | > 1000 µM | 
61 | CC(C)CCc1cc(S(=O)(=O)CC(C)C)nc(S(=O)(=O)CC(C)C)n1 | > 1000 µM | > 1000 µM | 
62 | c1ccc(CCc2cc(CCc3ccccc3)nc(NCc3ccccc3)n2)cc1 | > 1000 µM | > 1000 µM | 
63 | CC(C)CNc1cc(CCc2cccc3ccccc23)nc(NCc2cccc3ccccc23)n1 | > 1000 µM | > 1000 µM | 
64 | C(=C\c1cc(NCc2ccccc2)nc(NCc2ccccc2)n1)/c1ccccc1 | > 1000 µM | > 1000 µM | > 1000 µM
65 | CC(C)CNc1nc(CCc2cccc3ccccc23)cc(N(Cc2ccccc2)C(=O)OC(C)(C)C)n1 | > 1000 µM | > 1000 µM | 
66 | c1ccc(CCc2cc(NCc3ccccc3)nc(NCc3cccc4ccccc34)n2)cc1 | > 1000 µM | > 1000 µM | 
67 | CC(C)CN(C)c1cc(CCc2ccccc2)nc(N(C)CC(C)C)n1 | > 1000 µM | > 1000 µM | 
68 | CC(C)CNc1cc(CCc2cccc3ccccc23)nc(NCC(C)C)n1 | 2.5 µM | > 1000 µM | 2.1 µM
69 | CC(C)CN(C(=O)OC(C)(C)C)c1cc(CCc2ccccc2)nc(NCc2ccccc2)n1 | > 1000 µM | > 1000 µM | 
70 | CC(C)CCc1cc(N(Cc2cccc3ccccc23)C(=O)OC(C)(C)C)nc(NCC(C)C)n1 | > 1000 µM | > 1000 µM | 
71 | c1ccc(CNc2cc(NCc3ccccc3)nc(NCc3ccccc3)n2)cc1 | > 1000 µM | > 1000 µM | 
72 | CC(C)CCc1cc(N(Cc2ccccc2)C(=O)OC(C)(C)C)nc(NCc2cccc3ccccc23)n1 | > 1000 µM | > 1000 µM | 
73 | CC(C)CCc1cc(N(Cc2ccccc2)C(=O)OC(C)(C)C)nc(NCC(C)C)n1 | > 1000 µM | > 1000 µM | 
74 | c1ccc(CNc2nc(CCc3cccc4ccccc34)cc(NCc3cccc4ccccc34)n2)cc1 | > 1000 µM | > 1000 µM | 
